Experimental data taken from ChEMBL document CHEMBL3286182, “4-aminoquinolone piperidine amides: noncovalent inhibitors of DprE1 with long residence time and potent antimycobacterial activity” (J Med Chem, 2014).
Converted amounts (≈) assume the structure as drawn. The source made the active and inactive calls. No cut-off for these calls is given here.

Columns and labels:
[1] = test system: Mycobacterium tuberculosis; assay: Antimycobacterial activity against Mycobacterium tuberculosis over expressing PimA after 5 days by standard microdilution method; format: functional; conditions: 120 h
Escherichia coli [2] = assay: Antimicrobial activity against Escherichia coli ARC523 at 100 uM; format: functional, organism-based
How it was run: (§1)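 Nonmycobacterial panel of Candida albicans, Gram-negative and Gram-positive pathogens.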

Haemophilus influenzae [3] = assay: Antimicrobial activity against Haemophilus influenzae ARC446 at 100 uM; format: functional, organism-based; how it was run: as §1
[4] = test system: Mycobacterium tuberculosis; assay: Antimycobacterial activity against Mycobacterium tuberculosis over expressing InhA after 5 days by standard microdilution method; format: functional; conditions: 120 h
[5] = test system: Mycolicibacterium smegmatis; assay: Binding affinity to Mycobacterium smegmatis recombinant DprE1 assessed as dissociation constant
How it was run: (§2)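 Progress curves (fluorescence vs time) recorded at several inhibitor concentrations with 75 nM Msm DprE1 in the FAD/HRP/Amplex Red coupled assay, pH 8.5, 25 °C. A single-step reversible slow-binding model was fitted globally, with vs and vi fitted per concentration and koff and Kiapp shared. Half-life and residence time were derived from koff.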

[6] = Intrinsic clearance in human liver microsomes at 1 uM up to 30 mins by LC-MS/MS analysis; format: ADME; conditions: read-out: CLH
[7] = Octanol-water partition coefficient, log D of the compound by shake-flask method; format: physicochemical
[8] = Intrinsic clearance in rat cryopreserved hepatocytes assessed per 10^6 cells at 1 uM up to 120 mins by LC-MS/MS analysis; format: ADME, cell-based, Hepatocyte; conditions: read-out: CLH
Escherichia coli [9] = assay: Antimicrobial activity against Escherichia coli ARC524 at 100 uM; format: functional, organism-based; how it was run: as §1
[10] = test system: Mycolicibacterium smegmatis; assay: Antimicrobial activity against Mycobacterium smegmatis mc2155 at 100 uM; format: functional, organism-based; conditions: str. MC2 155
Klebsiella pneumoniae = assay: Antimicrobial activity against Klebsiella pneumoniae ARC1865 at 100 uM; format: functional, organism-based; how it was run: as §1
Cytochrome P450 2C19 = Cytochrome P450 2C19 (Homo sapiens, UniProt P33261); assay: Inhibition of CYP2C19 (unknown origin); format: ADME
Chain of Cytochrome P450 2C19 (P33261 whole entry, canonical isoform): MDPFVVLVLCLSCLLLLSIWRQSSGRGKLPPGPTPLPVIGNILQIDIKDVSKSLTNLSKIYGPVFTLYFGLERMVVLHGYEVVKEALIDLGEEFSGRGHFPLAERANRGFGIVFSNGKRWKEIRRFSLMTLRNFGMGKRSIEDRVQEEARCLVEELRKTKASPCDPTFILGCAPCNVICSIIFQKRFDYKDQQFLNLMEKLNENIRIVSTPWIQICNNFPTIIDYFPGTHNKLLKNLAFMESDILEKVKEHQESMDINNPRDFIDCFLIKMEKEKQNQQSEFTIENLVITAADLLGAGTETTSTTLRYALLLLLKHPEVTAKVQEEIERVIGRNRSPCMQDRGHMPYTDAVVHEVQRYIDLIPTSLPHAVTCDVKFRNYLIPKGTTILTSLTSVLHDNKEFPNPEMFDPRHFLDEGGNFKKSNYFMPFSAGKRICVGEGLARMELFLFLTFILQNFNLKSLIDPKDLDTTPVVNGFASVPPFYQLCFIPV
How it was run: (§3)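 CYP inhibition IC50 measured on isoforms CYP3A4, CYP2D6, CYP2C9, CYP2C19 and CYP1A2.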

[11] = Permeability of the compound from apical to basolateral side in human Caco2 cells; format: ADME, cell-based; conditions: Caco-2, read-out: permeability
[12] = test system: Mycobacterium tuberculosis; assay: Antimycobacterial activity against Mycobacterium tuberculosis over expressing DprE1 after 5 days by standard microdilution method; format: functional; conditions: 120 h
Pseudomonas aeruginosa [13] = assay: Antimicrobial activity against Pseudomonas aeruginosa ARC545 at 100 uM; format: functional, organism-based; how it was run: as §1
[14] = test system: Mycobacterium tuberculosis; assay: Antimycobacterial activity against Mycobacterium tuberculosis H37Rv after 5 days by standard microdilution method; format: functional; conditions: 120 h
[15] = test system: Mycolicibacterium smegmatis; assay: Binding affinity to Mycobacterium smegmatis recombinant DprE1 assessed as residence time; how it was run: as §2
[16] = test system: Mycolicibacterium smegmatis; assay: Ratio of IC50 for Mycobacterium smegmatis DprE1 Y321H mutant to IC50 for Mycobacterium smegmatis recombinant wild type DprE1
How it was run: (§4)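 Recombinant M. smegmatis DprE1 (thioredoxin-6His fusion), wild type or Y321H, 75 nM. Enzyme was preincubated 30 min in FAD assay mix: 50 mM glycylglycine pH 8.5, 200 mM potassium glutamate, 10 μM FAD, 0.002% Brij-35, 2% DMSO. Reaction was started with 300 μM farnesylphosphoryl-β-D-ribofuranose, 0.01 mg/mL HRP and 50 μM amplex red at 25 °C.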

Cytochrome P450 1A2 = target: T1, Cytochrome P450 1A2 (Homo sapiens, UniProt P05177); assay: Inhibition of CYP1A2 (unknown origin); format: ADME; how it was run: as §3
T1 sequence (P05177 whole entry): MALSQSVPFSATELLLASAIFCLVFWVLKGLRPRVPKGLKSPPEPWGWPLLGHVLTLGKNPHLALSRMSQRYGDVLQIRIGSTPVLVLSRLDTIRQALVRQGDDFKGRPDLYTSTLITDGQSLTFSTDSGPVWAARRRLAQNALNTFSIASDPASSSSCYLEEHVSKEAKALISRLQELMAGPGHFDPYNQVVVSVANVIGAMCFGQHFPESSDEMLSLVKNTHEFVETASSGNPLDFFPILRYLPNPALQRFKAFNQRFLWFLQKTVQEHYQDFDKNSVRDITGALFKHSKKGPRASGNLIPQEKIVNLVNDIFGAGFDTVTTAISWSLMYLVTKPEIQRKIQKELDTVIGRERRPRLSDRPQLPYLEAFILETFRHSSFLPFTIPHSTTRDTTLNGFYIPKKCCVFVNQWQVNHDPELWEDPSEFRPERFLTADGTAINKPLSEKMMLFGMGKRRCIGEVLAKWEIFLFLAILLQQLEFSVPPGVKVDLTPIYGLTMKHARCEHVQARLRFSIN

[17] = test system: Mycobacterium tuberculosis; assay: Antimycobacterial activity against Mycobacterium tuberculosis H37Rv under hypoxic condition after 6 days by resazurin assay; format: functional; conditions: 144 h
[18] = test system: Mycolicibacterium smegmatis; assay: Binding affinity to Mycobacterium smegmatis recombinant DprE1 assessed as half life; how it was run: as §2
[19] = Solubility of the compound in 0.1 M phosphate buffer at pH 7.4 after 24 hrs by UV and MS analysis; format: physicochemical
[20] = test system: Mycolicibacterium smegmatis; assay: Antimicrobial activity against Mycobacterium smegmatis ATCC 607 at 100 uM; format: functional, organism-based
[21] = test system: Mycobacterium tuberculosis; assay: Antimycobacterial activity against Mycobacterium tuberculosis expressing GFP assessed as reduction of bacterial growth rate at 30 uM after 5 to 7 days; format: functional, organism-based
How it was run: (§5)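 GFP-expressing Mtb was grown several days in a microfluidic device with 7H9 flow medium. Compound at 30 μM was then flowed in from t = 118 h to t = 284 h, then washed out. Phase and GFP time-lapse images were taken at 1 h intervals to follow growth rate, morphology and lysis of single cells and microcolonies.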

Candida albicans = assay: Antimicrobial activity against Candida albicans ARC527 at 100 uM; format: functional, organism-based; how it was run: as §1
Haemophilus influenzae [22] = assay: Antimicrobial activity against Haemophilus influenzae ARC158 at 100 uM; format: functional, organism-based; how it was run: as §1
[23] = test system: Mycobacterium tuberculosis; assay: Antimycobacterial activity against Mycobacterium tuberculosis expressing GFP assessed as bacterial lysis at 30 uM after 5 to 7 days measured after drug washout; format: functional, organism-based; how it was run: as §5
Streptococcus pneumoniae = assay: Antimicrobial activity against Streptococcus pneumoniae ARC548 at 100 uM; format: functional, organism-based; how it was run: as §1
Cytochrome P450 3A4 = Cytochrome P450 3A4 (Homo sapiens, UniProt P08684); assay: Inhibition of CYP3A4 (unknown origin); format: ADME; how it was run: as §3
Chain of Cytochrome P450 3A4 (P08684 whole entry): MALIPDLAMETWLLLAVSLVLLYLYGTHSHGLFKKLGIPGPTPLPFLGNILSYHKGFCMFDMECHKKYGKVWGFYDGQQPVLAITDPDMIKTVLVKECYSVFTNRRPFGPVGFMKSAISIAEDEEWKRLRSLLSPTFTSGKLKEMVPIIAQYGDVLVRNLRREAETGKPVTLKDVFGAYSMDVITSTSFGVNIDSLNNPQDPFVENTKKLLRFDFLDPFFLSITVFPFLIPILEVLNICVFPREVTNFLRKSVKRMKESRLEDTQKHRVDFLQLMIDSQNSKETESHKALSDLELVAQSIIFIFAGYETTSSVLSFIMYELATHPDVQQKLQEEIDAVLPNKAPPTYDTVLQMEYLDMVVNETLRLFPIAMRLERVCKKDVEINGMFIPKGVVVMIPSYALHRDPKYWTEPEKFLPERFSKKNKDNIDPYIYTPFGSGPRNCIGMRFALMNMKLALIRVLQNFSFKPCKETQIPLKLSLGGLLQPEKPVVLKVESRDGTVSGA

[24] = Permeability of the compound from basolateral to apical side in human Caco2 cells; format: ADME, cell-based; conditions: Caco-2, read-out: permeability
[25] = test system: Mycobacterium tuberculosis; assay: Antimycobacterial activity against Mycobacterium tuberculosis over expressing TopA after 5 days by standard microdilution method; format: functional; conditions: 120 h
[26] = test system: Mycobacterium tuberculosis; assay: Antimycobacterial activity against Mycobacterium tuberculosis expressing GFP assessed as change bacterial morphology at 30 uM after 5 to 7 days; format: functional, organism-based; how it was run: as §5
Cytochrome P450 2C9 = Cytochrome P450 2C9 (Homo sapiens, UniProt P11712); assay: Inhibition of CYP2C9 (unknown origin); format: ADME; how it was run: as §3
Chain of Cytochrome P450 2C9 (P11712 whole entry): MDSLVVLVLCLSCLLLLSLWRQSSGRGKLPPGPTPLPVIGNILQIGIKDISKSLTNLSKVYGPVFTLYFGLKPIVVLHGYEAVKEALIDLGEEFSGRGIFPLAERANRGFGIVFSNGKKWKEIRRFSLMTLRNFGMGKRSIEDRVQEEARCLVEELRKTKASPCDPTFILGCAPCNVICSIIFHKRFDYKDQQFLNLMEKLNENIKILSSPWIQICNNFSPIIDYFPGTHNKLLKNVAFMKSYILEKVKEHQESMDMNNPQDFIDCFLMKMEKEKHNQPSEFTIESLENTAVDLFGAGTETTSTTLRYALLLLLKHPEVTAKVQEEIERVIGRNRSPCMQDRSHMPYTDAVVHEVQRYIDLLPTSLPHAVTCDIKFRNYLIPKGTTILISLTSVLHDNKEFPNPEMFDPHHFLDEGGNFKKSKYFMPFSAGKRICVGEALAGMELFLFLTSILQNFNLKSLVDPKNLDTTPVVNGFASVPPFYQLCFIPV

[27] = test system: Mycobacterium tuberculosis; assay: Antimycobacterial activity against Mycobacterium tuberculosis H37Rv infected in human THP1 cells after 7 days; format: functional, organism-based; conditions: THP-1
[28] = test system: Mycobacterium tuberculosis; assay: Antimycobacterial activity against Mycobacterium tuberculosis H37Rv at >MIC after 21 to 28 days; format: functional
Staphylococcus aureus = assay: Antimicrobial activity against Staphylococcus aureus ARC517 at 100 uM; format: functional, organism-based; how it was run: as §1
[29] = Inhibition of Mycobacterium smegmatis recombinant DprE1 using farnesylphosphoryl-beta-D-ribofuranose as substrate assessed as conversion of amplex red to resorufin after 30 mins; parameters: species or system Mycolicibacterium smegmatis
How it was run: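 Msm DprE1 (thioredoxin-6His fusion of Msm Rv3790) at 75 nM, preincubated 30 min with 10 μM FAD. Buffer: 50 mM glycylglycine pH 8.5, 200 mM potassium glutamate, 0.002% Brij-35, 2% DMSO, 25 °C. Started with 300 μM farnesylphosphoryl-β-D-ribofuranose, 0.01 mg/mL HRP and 50 μM Amplex Red.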

[30] = Fraction unbound in human plasma at 20 uM after 18 hrs by equilibrium dialysis method; format: ADME, cell-free
[31] = Cytotoxicity against human A549 cells after 72 hrs by resazurin based fluorescence assay; format: cell-based; conditions: read-out: MIC
How it was run: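 Cytotoxicity read as MMIC, the MIC on the A549 cell line.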

[32] = Inhibition of Mycobacterium smegmatis DprE1 Y321H mutant using farnesylphosphoryl-beta-D-ribofuranose as substrate assessed as conversion of amplex red to resorufin after 30 mins; parameters: species or system Mycolicibacterium smegmatis; how it was run: as §4
Cytochrome P450 2D6 = Cytochrome P450 2D6 (Homo sapiens, UniProt P10635); assay: Inhibition of CYP2D6 (unknown origin); format: ADME; how it was run: as §3
Chain of Cytochrome P450 2D6 (P10635 whole entry): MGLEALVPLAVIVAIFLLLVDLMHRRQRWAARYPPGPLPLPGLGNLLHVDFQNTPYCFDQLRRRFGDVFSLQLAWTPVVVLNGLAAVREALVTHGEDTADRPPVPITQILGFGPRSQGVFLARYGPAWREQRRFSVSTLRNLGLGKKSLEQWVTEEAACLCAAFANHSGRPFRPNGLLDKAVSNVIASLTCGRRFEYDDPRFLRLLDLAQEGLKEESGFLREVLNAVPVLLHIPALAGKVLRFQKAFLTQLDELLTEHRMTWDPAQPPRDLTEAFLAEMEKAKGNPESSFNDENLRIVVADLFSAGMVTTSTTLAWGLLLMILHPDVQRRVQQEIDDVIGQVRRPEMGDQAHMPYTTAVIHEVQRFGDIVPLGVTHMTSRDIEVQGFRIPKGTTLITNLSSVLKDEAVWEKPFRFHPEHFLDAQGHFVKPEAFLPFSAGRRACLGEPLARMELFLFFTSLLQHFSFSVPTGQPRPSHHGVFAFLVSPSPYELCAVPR

[33] = test system: Mycolicibacterium smegmatis; assay: Time dependent inhibition of Mycobacterium smegmatis recombinant DprE1 using farnesylphosphoryl-beta-D-ribofuranose as substrate assessed as conversion of amplex red to resorufin at 4.6 to 3333 nM
How it was run: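 Coupled fluorescence assay at 25 °C with 75 nM recombinant Msm DprE1 (wild type or Y321H) in 50 mM glycylglycine pH 8.5, 200 mM potassium glutamate, 10 μM FAD, 0.002% Brij-35, 2% DMSO. Enzyme preincubated 30 min, then started with 300 μM FPR, HRP and 50 μM Amplex Red. Progress curves followed over 0−40 min, with background subtracted.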

Pseudomonas aeruginosa [34] = assay: Antimicrobial activity against Pseudomonas aeruginosa ARC546 at 100 uM; format: functional, organism-based; how it was run: as §1
[35] = test system: Mycolicibacterium smegmatis; assay: Binding affinity to Mycobacterium smegmatis DprE1 Y321H mutant at 0.5 to 10000 nM up to 30 mins
[36] = test system: Mycolicibacterium smegmatis; assay: Binding affinity to Mycobacterium smegmatis recombinant DprE1 at 0.5 to 10000 nM up to 30 mins

Cn1ncc(C(=O)N2CCC(Nc3cc(=O)[nH]c4ccc(F)cc34)CC2)c1Cl
MIC [1]: 1.6 µM (≈ 0.646 µg/mL)
Activity (Escherichia coli [2]): inactive
Activity (Haemophilus influenzae [3]): inactive
MIC [4]: 1.6 µM (≈ 0.646 µg/mL)
Kdiss [5]: 0.00012 s⁻¹
microsomal CLint at 1 µM [6]: < 4.8 µL/min/mg
logD [7]: 2
hepatocyte CLint at 1 µM [8]: 5.6 µL/min/1e6 cells
Activity (Escherichia coli [9]): inactive
Activity [10]: inactive
Activity (Klebsiella pneumoniae): inactive
INH (Cytochrome P450 2C19): > 30 µM
Papp A→B [11]: 0.6 ×10⁻⁶ cm/s
MIC [12]: 100 µM (≈ 40.4 µg/mL)
Activity (Pseudomonas aeruginosa [13]): inactive
MIC [14]: 1.56 µM (≈ 0.63 µg/mL)
TIME [15]: 1.98 h
fold change (FC) [16]: 111
INH (Cytochrome P450 1A2): > 30 µM
IC80 [17]: > 100000 nM
T1/2 [18]: 1.38 h
solubility at 24 h [19]: 105 µM (≈ 42.4 µg/mL)
Activity [20]: inactive
Activity [21]: Active
Activity (Candida albicans): inactive
Activity (Haemophilus influenzae [22]): inactive
Activity [23]: Active
Activity (Streptococcus pneumoniae): inactive
INH (Cytochrome P450 3A4): > 30 µM
Papp B→A [24]: 13 ×10⁻⁶ cm/s
MIC [25]: 0.8 µM (≈ 0.323 µg/mL)
Activity [26]: Active
INH (Cytochrome P450 2C9): > 30 µM
Activity [27]: Active
MBC [28]: 3.1 µM (≈ 1.25 µg/mL)
Activity (Staphylococcus aureus): inactive
IC50 [29]: 5 nM
fraction unbound at 18 h, 20 µM [30]: 0.4
MCC at 72 h [31]: > 200 µM
IC50 [32]: 9470 nM
INH (Cytochrome P450 2D6): > 30 µM
inhibition [33]: Active
Activity (Pseudomonas aeruginosa [34]): inactive

Cn1ncc(C(=O)N2[C@@H]3CC[C@H]2C[C@@H](Nc2cc(=O)[nH]c4ccc(F)cc24)C3)c1Cl
Activity [35]: Active
MIC [12]: 6.25 µM (≈ 2.69 µg/mL)
MIC [14]: 0.39 µM (≈ 0.168 µg/mL)
Activity [36]: Active
fold change (FC) [16]: 12
IC50 [29]: 30 nM
IC50 [32]: 550 nM
